Results from ChEMBL document CHEMBL3616462, “Synthesis and antiviral activity of maleopimaric and quinopimaric acids' derivatives” (Bioorg Med Chem, 2015).

What was measured:
[1] = Toxicity against human Huh7ET cells assessed as reduction in beta-actin RNA levels at 20 uM; assay type: cell-based, Huh-7; settings: Huh7ET cells, values are per cent of control
How it was run: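 HCV RNA replicon assay in Huh7 ET cells. Compounds were added in triplicate at a single concentration of 20 µM. Cytotoxicity was read as β-actin RNA as % of control, alongside HCV RNA-derived luciferase activity. Interferon-α (2 IU/mL) was the positive control.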

[2] = Selectivity index, ratio of CC50 for Influenza A virus (A/Viet Nam/1203/2004(H5N1)) infected MDCK cells to EC50 for antiviral activity against Influenza A virus (A/Viet Nam/1203/2004(H5N1)) infected in MDCK cells; assay type: toxicity, cell-based; settings: dog; read-out: Ratio CC50/EC50
[3] = Antiviral activity against Influenza A virus (A/Brisbane/10/2007(H3N2)) infected in MDCK cells; assay type: functional, cell-based
rhinovirus A2 = assay: Antiviral activity against human rhinovirus 2 infected in MDCK cells; assay type: functional, organism-based; settings: Rhinovirus A
[4] = Selectivity index, ratio of CC50 for Influenza A virus (A/California/07/2009(H1N1)) infected MDCK cells to EC50 for antiviral activity against Influenza A virus H1N1 (A/California/07/2009(H1N1)) infected in MDCK cells; assay type: toxicity, cell-based; settings: dog; read-out: Ratio CC50/EC50
[5] = Selectivity index, ratio of CC50 for human rhinovirus 2 infected MDCK cells to EC50 for antiviral activity against human rhinovirus 2 infected in MDCK cells; assay type: toxicity, cell-based; settings: dog, MDCK cells infected with human rhinovirus 2; read-out: Ratio CC50/EC50
[6] = Cytotoxicity against Adenovirus Chicago 65089 infected human A549 cells; assay type: cell-based; settings: A549 cells infected with Adenovirus Chicago 65089
How it was run: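 Respiratory-virus panel screen on A-549 cells, with compounds supplied as DMSO solutions. CC50 is the cell inhibitory concentration at the 50% endpoint, in µM.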

[7] = Selectivity index, ratio of CC50 for HPV11 infected PHK cells epithelial raft cultures by standard AACF screening assay to EC50 for HPV11 infected in PHK cells epithelial raft cultures by standard AACF screening assay
unidentified adenovirus = assay: Antiviral activity against Adenovirus Chicago 65089 infected in human A549 cells; assay type: functional, organism-based; settings: Chicago 65089, A549
Hepatitis C virus = assay: Antiviral activity against HCV infected in human Huh7ET cells assessed as reduction in HCV RNA-derived luciferase activity at 20 uM by luciferase reporter gene assay; assay type: functional, Hepacivirus hominis; settings: Huh-7
How it was run: (§1)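 HCV RNA replicon assay in Huh7 ET cells. Compounds were added in triplicate at a single concentration of 20 µM. Antiviral activity was read as HCV RNA-derived luciferase signal, expressed as % of control. Toxicity was read as β-actin RNA, % of control. SI = toxicity/antiviral activity. Interferon-α (2 IU/mL) was the positive control.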

[8] = Antiviral activity against SARS coronavirus Urbani infected in African green monkey Vero 76 cells; assay type: functional, cell-based; settings: Severe acute respiratory syndrome-related coronavirus
[9] = Cytotoxicity against SARS coronavirus Urbani infected African green monkey Vero 76 cells; assay type: cell-based; settings: chlorocebus sabaeus, Vero 76 cells infected with SARS coronavirus Urbani
[10] = Cytotoxicity against Influenza B virus (B/Florida/4/2006) infected MDCK cells; assay type: cell-based, Canis lupus familiaris; settings: dog
human papillomavirus 11 = assay: Antiviral activity against HPV11 infected in PHK cells epithelial raft cultures by standard AACF screening assay; assay type: functional, organism-based; settings: human papillomavirus 11, PHK
[11] = Cytotoxicity against human rhinovirus 2 infected MDCK cells; assay type: cell-based, Canis lupus familiaris; settings: dog, MDCK cells infected with human rhinovirus 2
Influenza B virus = assay: Antiviral activity against Influenza B virus (B/Florida/4/2006) in MDCK cells; assay type: functional, cell-based; settings: B/Florida/4/2006, MDCK
[12] = Selectivity index, ratio of CC50 for Influenza A virus (A/Brisbane/10/2007(H3N2)) infected MDCK cells to EC50 for antiviral activity against Influenza A virus (A/Brisbane/10/2007(H3N2)); assay type: toxicity, cell-based; settings: dog; read-out: Ratio CC50/EC50
[13] = Cytotoxicity against Influenza A virus (A/California/07/2009(H1N1)) infected MDCK cells; assay type: cell-based, Canis lupus familiaris; settings: dog
[14] = Selectivity index, ratio of toxicity against human Huh7ET cells assessed as reduction in beta-actin RNA levels at 20 uM to antiviral activity against HCV infected in human Huh7ET cells assessed as reduction in HCV RNA-derived luciferase activity at 20 uM by luciferase reporter gene assay; assay type: cell-based, Huh-7; settings: read-out: Selectivity Index; how it was run: as §1
[15] = Antiviral activity against Influenza A virus (A/Viet Nam/1203/2004(H5N1)) infected in MDCK cells; assay type: functional, cell-based
[16] = Selectivity index, ratio of CC50 for Adenovirus Chicago 65089 infected human A549 cells to EC50 for antiviral activity against Adenovirus Chicago 65089 infected in human A549 cells; assay type: toxicity, cell-based; settings: A549 cells infected with Adenovirus Chicago 65089, read-out: Ratio CC50/EC50
[17] = Cytotoxicity against HPV11 infected PHK cells epithelial raft cultures by standard AACF screening assay; assay type: cell-based; settings: human
Hepatitis B virus = assay: Antiviral activity against HBV infected in human HepG2(2.2.15) cells; assay type: functional, organism-based
How it was run: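 Primary anti-HBV screen in confluent 2.2.15 cells, run alongside a toxicity assay in the same cells. Compounds were supplied as DMSO solutions.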

[18] = Cytotoxicity against HBV infected human HepG2(2.2.15) cells; assay type: cell-based; settings: HBV infected HepG2(2.2.15) cells
How it was run: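 Toxicity was measured on confluent 2.2.15 cells alongside the primary anti-HBV assay. CC50 is given in µM.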

[19] = Cytotoxicity against Influenza A virus (A/Brisbane/10/2007(H3N2)) infected MDCK cells; assay type: cell-based, Canis lupus familiaris; settings: dog
[20] = Selectivity index, ratio of CC50 for Influenza B virus (B/Florida/4/2006) infected MDCK cells to EC50 for antiviral activity against Influenza B virus (B/Florida/4/2006) in MDCK cells; assay type: toxicity, cell-based; settings: dog; read-out: Ratio CC50/EC50
[21] = Cytotoxicity against Influenza A virus (A/Viet Nam/1203/2004(H5N1)) infected MDCK cells; assay type: cell-based, Canis lupus familiaris; settings: dog
[22] = Antiviral activity against Influenza A virus (A/California/07/2009(H1N1)) infected in MDCK cells; assay type: functional, cell-based
[23] = Selectivity index, ratio of CC50 for ARS coronavirus Urbani infected African green monkey Vero 76 cells to EC50 for antiviral activity against ARS coronavirus Urbani infected in African green monkey Vero 76 cells; assay type: toxicity, cell-based; settings: Vero 76 cells infected with SARS coronavirus Urbani, read-out: Ratio CC50/EC50

COC(=O)[C@H]1[C@@H](C(=O)OC)C2(C(=O)OC)CC[C@@H]3[C@](C)(CCC[C@@]3(C)C(=O)OC)[C@H]2C[C@H]1C(=O)C(C)C (some centres undefined) gave a response, % of control at 20 µM [1] of 88.1%, a selectivity ratio [2] of 1 and an EC50 [3] of 32 µM. The EC50 (rhinovirus A2) was 32 µM, the selectivity ratio [4] was 1 and the selectivity ratio [5] was 1. The CC50 [6] was 32 µM, the “Ratio CC50/EC50” value [7] was 30 and the EC50 (unidentified adenovirus) was 32 µM. The inhibition at 20 µM (Hepatitis C virus) was 0.6%, the EC50 [8] was > 30 µM and the CC50 [9] was 30 µM. For the same compound, the CC50 [10] was 3.5 µM, the EC50 (human papillomavirus 11) was > 50 µM and the CC50 [11] was 32 µM. For the same compound, the EC50 (Influenza B virus) was 3.2 µM, the selectivity ratio [12] was 1 and the CC50 [13] was 33 µM. For the same compound, the selectivity ratio at 20 µM [14] was < 1, the EC50 [15] was 3.2 µM and the selectivity ratio [16] was 1. The CC50 [17] was < 50 µM, the EC50 (Hepatitis B virus) was > 10 µM and the EC90 (Hepatitis B virus) was > 10 µM. It also gave a CC50 [18] of 189 µM, a CC50 [19] of 33 µM and a selectivity ratio [20] of 1.1. For the same compound, the CC50 [21] was 3.3 µM and the EC50 [22] was 32 µM.

Work on COC(=O)[C@]1(C)CCC[C@]2(C)[C@H]3C[C@H]4C(C(C)C)=C[C@]3(CC[C@H]21)[C@@H]1/C(=N/O)CCC2(OCCO2)[C@@H]14 yielded a response, % of control at 20 µM [1] of 0.2%, a selectivity ratio [2] of 1 and an EC50 [3] of 3.2 µM. For the same compound, the EC50 (rhinovirus A2) was 3.2 µM, the selectivity ratio [5] was 1 and the CC50 [6] was 9.8 µM. For the same compound, the EC50 (unidentified adenovirus) was > 9.8 µM, the inhibition at 20 µM (Hepatitis C virus) was 97.9% and the EC50 [8] was > 2.4 µM. The CC50 [9] was 2.4 µM, the CC50 [10] was 3.2 µM and the EC50 (human papillomavirus 11) was > 50 µM. The CC50 [11] was 3.2 µM, the EC50 (Influenza B virus) was 3.2 µM and the selectivity ratio [12] was 1. The CC50 [13] was 2.9 µM, the selectivity ratio at 20 µM [14] was < 1 and the EC50 [15] was 3.2 µM. The CC50 [17] was < 50 µM, the EC50 (Hepatitis B virus) was > 10 µM and the EC90 (Hepatitis B virus) was > 10 µM. The CC50 [18] was 20 µM, the CC50 [19] was 3.3 µM and the selectivity ratio [20] was 1. For the same compound, the CC50 [21] was 3.3 µM and the EC50 [22] was > 2.9 µM.

With COC(=O)[C@]1(C)CCC[C@]2(C)[C@H]3CC4C(C(C)C)=C[C@]3(CC[C@H]21)[C@@H]1NC(=O)CC[C@H](O)[C@H]41 the response, % of control at 20 µM [1] was 102%, the selectivity ratio [23] was 5.1 and the EC50 [3] was > 28 µM. The EC50 (rhinovirus A2) was > 28 µM, the selectivity ratio [4] was 1 and the CC50 [6] was 29 µM. For the same compound, the EC50 (unidentified adenovirus) was > 29 µM, the inhibition at 20 µM (Hepatitis C virus) was 97.3% and the EC50 [8] was 6.3 µM. For the same compound, the CC50 [9] was 32 µM, the CC50 [10] was 35 µM and the EC50 (human papillomavirus 11) was < 50 µM. The CC50 [11] was 28 µM, the EC50 (Influenza B virus) was 24 µM and the CC50 [13] was 33 µM. The selectivity ratio at 20 µM [14] was > 1, the EC50 [15] was > 28 µM and the CC50 [17] was < 50 µM. The EC50 (Hepatitis B virus) was > 10 µM, the EC90 (Hepatitis B virus) was > 10 µM and the CC50 [18] was 58 µM. It also gave a CC50 [19] of 28 µM, a selectivity ratio [20] of 1.5 and a CC50 [21] of 28 µM. For the same compound, the EC50 [22] was 32 µM.

With COC(=O)[C@]1(C)CCC[C@]2(C)[C@H]3C[C@H]4C(C(C)C)=C[C@]3(CC[C@H]21)[C@H]1[C@@H]4[C@@H](OC(=O)CCC(=O)O)CC[C@@H]1OC(=O)CCC(=O)O the response, % of control at 20 µM [1] was 6.4%, the selectivity ratio [2] was 1 and the selectivity ratio [23] was 1.1. It also gave an EC50 (rhinovirus A2) of 31 µM, a selectivity ratio [5] of 1.1 and a CC50 [6] of 10 µM. For the same compound, the EC50 (unidentified adenovirus) was > 10 µM, the inhibition at 20 µM (Hepatitis C virus) was 96.6% and the EC50 [8] was 3.2 µM. For the same compound, the CC50 [9] was 3.6 µM, the CC50 [10] was 3.4 µM and the EC50 (human papillomavirus 11) was > 50 µM. For the same compound, the CC50 [11] was 33 µM, the EC50 (Influenza B virus) was 3.1 µM and the selectivity ratio at 20 µM [14] was < 1. For the same compound, the EC50 [15] was 3.2 µM, the CC50 [17] was < 50 µM and the EC50 (Hepatitis B virus) was > 10 µM. For the same compound, the EC90 (Hepatitis B virus) was > 10 µM, the CC50 [18] was 21 µM and the selectivity ratio [20] was 1.1. For the same compound, the CC50 [21] was 3.2 µM.

For COC(=O)[C@H](C)NC(=O)[C@]1(C)CCC[C@]2(C)[C@H]3C[C@H]4C(C(C)C)=C[C@]3(CC[C@H]21)[C@@H]1C(=O)CCC(=O)[C@@H]14, the response, % of control at 20 µM [1] was 54%, the selectivity ratio [2] was 1.1 and the selectivity ratio [23] was 1.1. For the same compound, the EC50 (rhinovirus A2) was > 25 µM, the CC50 [6] was 47 µM and the “Ratio CC50/EC50” value [7] was 20. The EC50 (unidentified adenovirus) was > 47 µM, the inhibition at 20 µM (Hepatitis C virus) was 60.8% and the EC50 [8] was 30 µM. The CC50 [9] was 32 µM, the CC50 [10] was 33 µM and the EC50 (human papillomavirus 11) was < 25 µM. The CC50 [11] was 25 µM, the EC50 (Influenza B virus) was 22 µM and the selectivity ratio at 20 µM [14] was > 1. The EC50 [15] was 31 µM, the CC50 [17] was < 25 µM and the EC50 (Hepatitis B virus) was > 10 µM. The EC90 (Hepatitis B virus) was > 10 µM, the CC50 [18] was 86 µM and the selectivity ratio [20] was 1.5. The CC50 [21] was 33 µM.
